INS promoter act: activators of insulin promoter-driven GFP, primary screen, imaging, TRM-6 cells, eGFP reporter, cell count; plate-scaled: unstimulated 0, stimulated control 100; activation, % at 2 µM; 130,000 tested, 0.81% active; AID 1296, 2008;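 active = activation at 2 µM above a set limit, confirmed on inspection of the cell images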;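 also: share of cells whose green reporter signal exceeds an intensity cutoff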
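System: human fetal islet-derived TRM-6 cells with tamoxifen-inducible insulin promoter–eGFP reporter; input: seeding density of 1,000 cells per well; buffer or medium: Low-glucose (5.5 mM) medium with tamoxifen; incubation: compound exposure 48 h, 37 °C; measured by: high-content imaging of fixed cells with Hoechst nuclear stain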
* hit, by the source's call. This is one part of a sample in which hits are shown more often than they occur.

SMILES | INS promoter act
Cc1ccc(OCC(=O)Nc2ccc(S(=O)(=O)N3CCN(C)CC3)cc2)cc1 | 405.6*
CCN(CC)S(=O)(=O)c1cccc(-c2n[nH]c(=S)n2/N=C/c2ccc(Br)cc2)c1 | 438.5*
COc1ccccc1-c1nc(SCC(=O)N(C)c2ccccc2)c2c(=O)n(C)c(=O)n(C)c2n1 | -8.6
COC(=O)CCc1nc2ccccc2[nH]c1=O | 7.9
c1ccc(-n2nnnc2OCCOc2nnnn2-c2ccccc2)cc1 | 153.8
Cc1nnc(NC(=O)CSc2nnc(C)n2Cc2ccccc2)s1 | 0.0
O=C(NCCN1CCN(Cc2ccccc2Cl)CC1)Nc1ccccc1 | 2.8
CCC(C)NS(=O)(=O)c1ccc(OCC(=O)NCc2ccc3c(c2)OCO3)cc1 (configuration not stated) | 0.0
COc1cc(C(=O)Oc2cc(C)cc(C)c2)cc(OC)c1OC | 607.1*
CCc1nnc(NC(=O)CSc2nnc(Cc3ccccc3)n2-c2ccccc2)s1 | -81.8
CCOC(=O)c1ccc(NC(=O)CSc2ccc(-c3ccncc3)nn2)cc1 | 8.3
CCOc1ccc(N2C(=O)CC(n3ccc(C)n3)C2=O)cc1 (configuration not stated) | 30.1
O=C(CSc1nc2ccccc2c(=O)n1NC(=O)c1ccccc1)c1ccccc1 | 0.0
C=CCOc1c(Cl)cc(CNc2nccs2)cc1OC | 5.6
CCOc1ccc(CC(=O)Nc2ccc(NC(=O)c3ccco3)cc2)cc1OCC | 100.0*
Cc1ccccc1CNC(=O)CC1C(=O)NCCN1Cc1c(F)cccc1Cl (configuration not stated) | -8.3
CCCCOC(C)n1cc(F)c(=O)[nH]c1=O (configuration not stated) | 3.7
O=C(CCSCc1ccccc1Cl)NC1CCCC1 | -7.1
Cn1c(SCC(=O)NC(c2ccccc2)c2ccccc2)nnc1-c1cccs1 | -3.7
S=C1NCCc2ccccc2C1c1ccccc1Cl (configuration not stated) | 468.8*
COc1ccc(-c2cc(C(F)(F)F)c(C#N)c(SCC(=O)Nc3ccc(C)cc3)n2)cc1 | 8.1
C=CCN1C(=O)C(CC(=O)Nc2ccc(OC)cc2)N(Cc2ccco2)C1=S (configuration not stated) | 3.3
O=C(c1cc2sccc2n1Cc1ccccc1)N1CCc2ccccc21 | 0.0
COc1ccc(N(CC(=O)N/N=C(\C)c2cccs2)S(=O)(=O)c2ccccc2)cc1Cl | 9.1
CCOC(=O)N1CCN(C(=O)c2cn(CC)c3ccc(S(=O)(=O)N4CCC(C)CC4)cc3c2=O)CC1 | 0.0
SMILES | INS promoter act
CCN(Cc1ccccc1)C(=O)C(C)OC(=O)c1cc(S(=O)(=O)Nc2c(C)n(C)n(-c3ccccc3)c2=O)ccc1C (configuration not stated) | 107.1
CCOC(=O)/C(C#N)=C1/C=CN(C)C=N1 | 0.0
COC(=O)c1cc(C#N)c(Oc2ccc(F)cc2)nc1C | 6.9
Cc1ccc(-c2ccc(CCC(=O)O)n2-c2cccc(O)c2)cc1 | 291.3*
Cc1cc(NC(=O)c2cc3ncc(Br)cn3n2)no1 | 0.0
NC1=NC(c2cn[nH]c2-c2ccc(F)cc2)n2c(nc3ccccc32)N1 (configuration not stated) | 109.1
CCOC(=O)N1CCN(/C=C(\C#N)c2nc3ccccc3s2)CC1 | 7.1
CN1CCCC(OC(=O)CCCC(=O)OC2CCCN(C)C2)C1 (configuration not stated) | 0.0
O=c1c2ccccc2nc2c3ccccc3c(NCCN3CCOCC3)nn12 | 8.6
COC(=O)c1cc(OC)c(OC)cc1NC(=O)c1ccc(OC)c(OC)c1 | -3.3
CCN1C(=O)CC(C(=O)OC)=C1C | 5.9
Cc1ccc(NC(=O)CSCC(=O)Nc2ccc(N3CCOCC3)c(Cl)c2)cc1 | 0.0
Cc1c(C(N)=O)sc2ncn(CC(=O)N3CCC(C)CC3)c(=O)c12 | -1.4
Brc1ccc(-c2cn3c(n2)CCc2ccc4cccnc4c2-3)cc1 | 8.3
O=C(N1CCCCCC1)N1CCN(C(=O)N2CCOCC2)CC1 | 487.5*
COc1ccccc1CNC(=O)C(CCSC)NS(=O)(=O)c1ccc2c(c1)oc(=O)n2C (configuration not stated) | 164.3*
CCOC(=O)c1ccc(OS(=O)(=O)c2ccccc2)c(OC)c1 | 8.3
CC(=O)c1ccc(NC(=O)Nc2ccccc2)cc1 | 0.0
CCCCN1C(=O)C2C(C(=O)Nc3cccc(OC)c3)C3C=CC2(O3)C1C(=O)NC1CCCCC1C (configuration not stated) | 126.3
Fc1ccc(-c2csc(=S)[nH]2)cc1 | 278.9*
Cc1cc(NCC(C)C)n2ncnc2n1 | 5.1
CC(C)NC(=O)c1ccc(COCC(F)(F)C(F)F)cc1 | 80.0*
CC(C(=O)Nc1ccccc1C(=O)N1CCOCC1)N(c1ccccc1)S(C)(=O)=O (configuration not stated) | 289.5
O=C(c1ccccc1C(=O)N1CCN(c2ccccc2F)CC1)N1CCN(c2ccccc2F)CC1 | 0.0
CCCC(=O)NC(c1ccco1)c1cc([N+](=O)[O-])c2cccnc2c1O (configuration not stated) | 6.7
SMILES | INS promoter act
O=C(Nc1cccc(-c2nc3cccnc3s2)c1)c1ccco1 | 481.3*
O=C(CCCN1C(=O)c2cccc3cccc(c23)C1=O)N1CCc2ccccc2C1 | -5.7
C=CC(=O)NC(C)(C)CCN1CCOCC1 | 7.1
N#CCCn1ncn(-c2ccccc2)c1=S | 173.3*
CCOC(=O)C(CC)Sc1nnc(COc2ccc(C)cc2)n1-c1ccccc1 (configuration not stated) | 131.3
COc1ccc(Nc2nc(-c3cccs3)cs2)cc1 | 5.6
Cc1ccc(S(=O)(=O)N2CCCC2C(=O)OCc2ccco2)cc1 (configuration not stated) | 578.6*
COC(=O)c1c(NC(=S)Nc2ccccc2Cl)sc(C)c1C | 3.2
COC(=O)COc1ccc(-c2ccc(F)cc2)cc1C=O | 450.0*
CC(C)NC(=O)CCCc1c[nH]c2ccccc12 | 8.3
COc1ccc(C(C)NC(=O)c2ccccc2)cc1 (configuration not stated) | 2.9
COc1ccc(C(=O)NCCN2CCOCC2)cc1OC | -78.6
O=C(Nn1c(C2CCC2)nc2ccccc2c1=O)c1cccs1 | 0.0
COc1cccc2c(=O)cc(C)n(CC(=O)Nc3cccc(C)c3)c12 | -64.3
COc1ccccc1N(CC(=O)NC(C)(C)C)C(=O)c1ccc(Cl)nc1 | -7.1
Cc1ccc(C(=O)COC(=O)CCc2nc3ccccc3[nH]c2=O)cc1C | 0.0
O=C(NCCC1=CCCCC1)C1CCN(S(=O)(=O)N2CCCC2)CC1 | -7.1
CCOc1ccccc1NC(=O)COC(=O)CSc1ccc(Cl)cc1 | -8.1
COc1cccc(-c2nnc(SCC(=O)NCc3ccc4c(c3)OCO4)n2Cc2ccco2)c1 | -4.3
CCOC(=O)C1CCCN(CCC(=O)Nc2cccc(C)c2)C1 (configuration not stated) | 7.1
O=c1c2ccccc2nc2sc3ccccc3n12 | 9.1
N#Cc1c(C(F)(F)F)cc(-c2ccccc2)nc1SCc1nc(N)nc(N2CCOCC2)n1 | 250.9*
O=C(CCSCCC(=O)NCCN1CCOCC1)NCCN1CCOCC1 | -6.9
O=c1[nH]c2cc3c(cc2cc1CN(CCCO)Cc1nnnn1Cc1ccc(F)cc1)OCO3 | 0.0
CCN(CC(=O)NCc1cccs1)S(=O)(=O)c1ccc(C(C)C)cc1 | 5.7
O=C(Nc1ccccc1N1CCOCC1)c1ccc2c(c1)OCO2 | 366.7*
O=C(Nn1c(Cc2cccs2)nc2ccccc2c1=O)c1cccs1 | 3.1
O=C(N/N=C/c1ccncc1)c1ccccc1OCc1ccc(Br)cc1 | 0.0

From PubChem BioAssay
